Assay results: ChEMBL document CHEMBL1806486, “Discovery and evaluation of 3-phenyl-1H-5-pyrazolylamine-based derivatives as potent, selective and efficacious inhibitors of FMS-like tyrosine kinase-3 (FLT3)” (Bioorg Med Chem, 2011)

Tests used:
[1] = target: Vascular endothelial growth factor receptor 2 (Homo sapiens, UniProt P35968); assay: Inhibition of recombinant GST-tagged VEGFR2 expressed in Sf9 insect cells after 120 mins by Kinase-Glo assay; assay type: cell-based
[2] = target: Vascular endothelial growth factor receptor 1 (Homo sapiens, UniProt P17948); assay: Inhibition of recombinant GST-tagged VEGFR1 expressed in Sf9 insect cells after 120 mins by Kinase-Glo assay
Outline: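 GST-VEGFR1 (R781–I1338) or GST-VEGFR2 (V789–V1356) kinase domain, 50–100 ng, from Sf9 cells. Read-out was Kinase-Glo Plus luminescence.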

MOLM-13 = assay: Antiproliferation activity against human MOLM13 cells expressing FLT3 mutation assessed as cell viability after 72 hrs by MTS method; assay type: functional; conditions: MOLM-13, 72 h
[3] = target: T1, Receptor-type tyrosine-protein kinase FLT3 (Homo sapiens, UniProt P36888); assay: Inhibition of GST-tagged FLT3 expressing wild type kinase domain expressed in Sf9 insect cells after 4 hrs by Kinase-Glo assay
T1 sequence (P36888 whole entry): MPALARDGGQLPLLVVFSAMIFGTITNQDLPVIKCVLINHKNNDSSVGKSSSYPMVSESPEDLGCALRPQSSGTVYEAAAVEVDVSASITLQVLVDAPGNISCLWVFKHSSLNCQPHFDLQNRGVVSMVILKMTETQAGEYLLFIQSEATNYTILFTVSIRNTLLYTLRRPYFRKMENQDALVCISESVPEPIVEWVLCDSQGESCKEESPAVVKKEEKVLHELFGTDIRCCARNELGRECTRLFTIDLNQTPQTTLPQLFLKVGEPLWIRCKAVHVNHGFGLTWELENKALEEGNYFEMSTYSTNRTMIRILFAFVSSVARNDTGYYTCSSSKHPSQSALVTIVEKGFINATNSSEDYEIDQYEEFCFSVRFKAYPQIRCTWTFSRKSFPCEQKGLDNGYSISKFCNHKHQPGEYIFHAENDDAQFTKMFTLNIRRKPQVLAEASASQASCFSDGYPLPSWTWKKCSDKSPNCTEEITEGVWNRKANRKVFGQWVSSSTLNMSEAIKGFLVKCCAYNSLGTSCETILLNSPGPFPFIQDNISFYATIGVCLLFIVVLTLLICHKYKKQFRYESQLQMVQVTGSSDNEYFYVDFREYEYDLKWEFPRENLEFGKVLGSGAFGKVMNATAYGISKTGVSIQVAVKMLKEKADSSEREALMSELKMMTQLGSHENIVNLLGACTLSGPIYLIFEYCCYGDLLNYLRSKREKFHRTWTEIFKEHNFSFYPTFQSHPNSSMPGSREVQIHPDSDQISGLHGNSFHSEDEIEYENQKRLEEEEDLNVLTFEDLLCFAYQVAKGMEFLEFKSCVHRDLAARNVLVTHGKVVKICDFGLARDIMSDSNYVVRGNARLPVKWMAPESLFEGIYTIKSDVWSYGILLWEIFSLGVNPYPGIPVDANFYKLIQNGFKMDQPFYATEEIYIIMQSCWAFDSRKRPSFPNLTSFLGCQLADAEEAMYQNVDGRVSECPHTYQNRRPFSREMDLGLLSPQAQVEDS

Aurora kinase A = target: T2, Aurora kinase A (Homo sapiens, UniProt O14965); assay: Inhibition of recombinant GST-tagged Aurora A expressed in Sf9 insect cells after 90 mins by Kinase-Glo assay
T2 sequence (O14965 whole entry): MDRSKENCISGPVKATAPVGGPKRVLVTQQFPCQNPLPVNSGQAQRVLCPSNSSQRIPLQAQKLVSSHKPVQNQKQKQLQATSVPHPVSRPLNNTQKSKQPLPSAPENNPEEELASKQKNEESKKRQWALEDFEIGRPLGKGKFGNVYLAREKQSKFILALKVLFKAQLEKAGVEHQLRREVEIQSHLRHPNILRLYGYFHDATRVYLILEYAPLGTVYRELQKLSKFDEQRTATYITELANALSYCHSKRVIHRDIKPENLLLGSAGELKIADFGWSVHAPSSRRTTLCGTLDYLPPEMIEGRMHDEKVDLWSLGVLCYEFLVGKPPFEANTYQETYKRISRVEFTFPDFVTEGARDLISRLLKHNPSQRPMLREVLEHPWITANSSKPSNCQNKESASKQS
Outline: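 GST-Aurora A kinase domain (S123–S401, 150 ng) from Sf9 cells. Buffer was 50 mM Tris-HCl pH 7.4 with 10 mM NaCl, 10 mM MgCl2, 0.01% BSA and 1 mM DTT. Kinase-Glo Plus was added for 20 min at 25 °C before the luminescence read.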

[4] = target: Receptor-type tyrosine-protein kinase FLT3 (Homo sapiens) (UniProt P36888); assay: Inhibition of GST-tagged FLT3 expressing wild type kinase domain expressed in Sf9 insect cells at 1 uM after 4 hrs by Kinase-Glo assay
[5] = Clearance in Sprague-Dawley rat at 5 mg/kg, iv; assay type: ADME, organism-based; set-up: dose 5 mg/kg, route intravenous; conditions: in vivo
[6] = AUC (0 to infinity) in Sprague-Dawley rat at 5 mg/kg, iv; assay type: ADME, organism-based; set-up: time infinity, dose 5 mg/kg, route intravenous; conditions: plasma
[7] = Half life in Sprague-Dawley rat at 5 mg/kg, iv; assay type: ADME, organism-based; set-up: dose 5 mg/kg, route intravenous; conditions: in vivo
[8] = Volume of distribution at steady state in Sprague-Dawley rat at 5 mg/kg, iv; assay type: ADME, organism-based; set-up: dose 5 mg/kg, route intravenous; conditions: in vivo, read-out: Vdss
Mus musculus [9] = assay: Toxicity in athymic nu/nu nude mouse assessed as lethality at 50 mg/kg, iv for continuous 5 days; assay type: organism-based; set-up: dose 50 mg/kg, route intravenous; conditions: in vivo, 120 h
Mus musculus [10] = assay: Toxicity in normal mouse assessed as reduction of body weight at 50 mg/kg, iv for continuous 5 days; conditions: in vivo, 120 h
MV4-11 = assay: Antiproliferation activity against FLT3/ITD harboring human MV4-11 cells after 72 hrs by MTS method; assay type: functional; conditions: MV4-11, 72 h
[11] = Antiproliferation activity against human RS4:11 cells expressing wild type FLT3 after 72 hrs by MTS method; assay type: functional; conditions: RS4-11, 72 h
MOLT-4 = assay: Antiproliferation activity against human MOLT4 after 72 hrs by MTS method; assay type: functional; conditions: MOLT-4, 72 h
K562 = assay: Antiproliferation activity against human K562 cells expressing wild type BCR/ABL after 72 hrs by MTS method; assay type: functional; conditions: K562, 72 h

Chain of Vascular endothelial growth factor receptor 1 (P17948 whole entry, the tested form may be a part): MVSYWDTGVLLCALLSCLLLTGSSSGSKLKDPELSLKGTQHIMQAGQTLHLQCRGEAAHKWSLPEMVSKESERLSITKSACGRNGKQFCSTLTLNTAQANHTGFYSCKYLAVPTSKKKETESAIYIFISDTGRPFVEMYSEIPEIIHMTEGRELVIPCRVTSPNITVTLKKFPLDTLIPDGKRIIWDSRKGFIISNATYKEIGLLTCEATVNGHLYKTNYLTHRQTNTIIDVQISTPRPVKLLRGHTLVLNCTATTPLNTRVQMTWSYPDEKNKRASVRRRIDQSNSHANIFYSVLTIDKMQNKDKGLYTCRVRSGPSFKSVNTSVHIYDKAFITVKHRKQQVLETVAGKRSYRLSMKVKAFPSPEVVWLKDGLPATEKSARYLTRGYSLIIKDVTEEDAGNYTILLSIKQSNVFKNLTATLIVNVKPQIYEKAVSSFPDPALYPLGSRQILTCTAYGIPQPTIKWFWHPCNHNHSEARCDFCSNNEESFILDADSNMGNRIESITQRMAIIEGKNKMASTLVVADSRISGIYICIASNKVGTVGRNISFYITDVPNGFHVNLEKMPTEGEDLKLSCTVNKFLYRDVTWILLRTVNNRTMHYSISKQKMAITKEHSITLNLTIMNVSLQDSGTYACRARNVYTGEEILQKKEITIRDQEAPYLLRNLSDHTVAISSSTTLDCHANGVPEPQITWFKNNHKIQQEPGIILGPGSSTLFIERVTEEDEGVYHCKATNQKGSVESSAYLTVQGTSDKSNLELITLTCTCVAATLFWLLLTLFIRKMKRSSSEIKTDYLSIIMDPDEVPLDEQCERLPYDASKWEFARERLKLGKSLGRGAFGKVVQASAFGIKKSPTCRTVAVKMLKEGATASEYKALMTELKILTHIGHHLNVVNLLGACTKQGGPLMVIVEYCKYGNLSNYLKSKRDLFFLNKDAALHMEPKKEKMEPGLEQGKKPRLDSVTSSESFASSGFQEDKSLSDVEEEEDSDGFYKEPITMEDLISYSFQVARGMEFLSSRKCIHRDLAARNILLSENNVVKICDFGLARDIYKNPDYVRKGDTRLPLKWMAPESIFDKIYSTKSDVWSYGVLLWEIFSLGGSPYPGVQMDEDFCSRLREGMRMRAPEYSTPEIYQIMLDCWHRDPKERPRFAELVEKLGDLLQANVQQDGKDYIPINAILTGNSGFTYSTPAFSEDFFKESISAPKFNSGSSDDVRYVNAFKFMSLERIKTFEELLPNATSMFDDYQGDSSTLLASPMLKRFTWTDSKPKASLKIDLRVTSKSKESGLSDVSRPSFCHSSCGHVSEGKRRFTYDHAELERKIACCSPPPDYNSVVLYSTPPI
Chain of Vascular endothelial growth factor receptor 2 (P35968 whole entry): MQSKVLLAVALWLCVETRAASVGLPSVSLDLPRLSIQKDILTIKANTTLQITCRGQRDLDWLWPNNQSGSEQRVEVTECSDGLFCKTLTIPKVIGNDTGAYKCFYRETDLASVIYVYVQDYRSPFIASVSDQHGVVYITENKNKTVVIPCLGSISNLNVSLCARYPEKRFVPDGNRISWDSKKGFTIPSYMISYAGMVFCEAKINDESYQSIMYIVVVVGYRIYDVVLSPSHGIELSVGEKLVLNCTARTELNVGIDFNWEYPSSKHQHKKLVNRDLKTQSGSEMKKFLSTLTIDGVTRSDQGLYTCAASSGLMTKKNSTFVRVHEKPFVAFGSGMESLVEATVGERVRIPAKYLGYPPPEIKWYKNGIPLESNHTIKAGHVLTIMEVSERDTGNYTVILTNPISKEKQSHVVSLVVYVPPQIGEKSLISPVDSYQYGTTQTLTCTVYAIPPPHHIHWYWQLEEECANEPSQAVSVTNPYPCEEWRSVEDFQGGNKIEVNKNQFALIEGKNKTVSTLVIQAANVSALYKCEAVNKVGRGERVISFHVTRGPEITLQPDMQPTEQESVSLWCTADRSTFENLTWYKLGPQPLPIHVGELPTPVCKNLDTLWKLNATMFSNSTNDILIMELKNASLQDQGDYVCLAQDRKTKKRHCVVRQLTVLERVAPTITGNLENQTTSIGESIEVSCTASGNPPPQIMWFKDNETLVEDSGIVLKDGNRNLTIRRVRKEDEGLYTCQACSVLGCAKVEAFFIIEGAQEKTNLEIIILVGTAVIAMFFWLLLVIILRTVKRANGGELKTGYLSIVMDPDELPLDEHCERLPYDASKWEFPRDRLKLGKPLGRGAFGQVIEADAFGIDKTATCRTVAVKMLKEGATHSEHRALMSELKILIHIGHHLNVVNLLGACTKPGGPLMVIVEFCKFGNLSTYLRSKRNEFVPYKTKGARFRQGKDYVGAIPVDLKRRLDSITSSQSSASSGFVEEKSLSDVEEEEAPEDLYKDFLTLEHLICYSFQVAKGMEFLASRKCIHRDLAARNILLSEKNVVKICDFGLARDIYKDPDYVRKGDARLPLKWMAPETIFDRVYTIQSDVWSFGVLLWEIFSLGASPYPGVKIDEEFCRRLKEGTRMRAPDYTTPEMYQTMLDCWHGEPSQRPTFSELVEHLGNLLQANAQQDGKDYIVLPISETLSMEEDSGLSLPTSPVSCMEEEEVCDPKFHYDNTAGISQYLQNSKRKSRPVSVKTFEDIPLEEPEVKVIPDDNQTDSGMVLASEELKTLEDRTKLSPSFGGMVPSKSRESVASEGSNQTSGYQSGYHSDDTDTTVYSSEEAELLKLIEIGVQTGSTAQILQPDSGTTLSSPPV

| SMILES | IC50 [1] [µM] | IC50 [2] [µM] | GI50 (MOLM-13) [µM] | IC50 [3] [µM] | IC50 (Aurora kinase A) [µM] | further results |
| --- | --- | --- | --- | --- | --- | --- |
| CN1CCN(c2cccc(C(=O)Nc3cc(-c4cccc(NS(=O)(=O)c5ccccc5)c4)n[nH]3)c2)CC1 | 0.41 | > 1 | 0.19 | 0.065 | 0.85 |  |
| O=C(Nc1cc(-c2cccc(NS(=O)(=O)c3ccccc3)c2)n[nH]1)c1ccc(C(F)(F)F)cc1 |  |  |  | > 1 |  |  |
| CCS(=O)(=O)Nc1cccc(-c2cc(NC(=O)c3ccc(N4CCN(C)CC4)cc3)[nH]n2)c1 | > 1 | > 1 | 0.033 | 0.36 | > 1 |  |
| O=C(Nc1cc(-c2cccc(NS(=O)(=O)c3ccccc3)c2)n[nH]1)c1ccccc1 |  |  |  |  |  | inhibition [4]: 54% |
| Cc1nc(NCCN2CCOCC2)cc(Nc2cc(-c3cccc(NS(=O)(=O)c4ccccc4)c3)n[nH]2)n1 | > 1 | > 1000 | 0.46 | 0.06 | > 1 |  |
| CCCS(=O)(=O)Nc1cccc(-c2cc(NC(=O)c3ccc(N4CCN(C)CC4)cc3)[nH]n2)c1 | 2.72 | 2.61 | 0.056 | 0.1 | 1.64 |  |
| CN1CCN(c2ccc(C(=O)Nc3cc(-c4cccc(NS(=O)(=O)c5cccc(Cl)c5)c4)n[nH]3)cc2)CC1 | 0.25 | 0.04 | 0.039 | 0.008 | 1.71 |  |
| Cc1nc(Nc2cc(-c3cccc(NS(=O)(=O)c4ccccc4)c3)n[nH]2)cc(N2CCN(CCO)CC2)n1 | 0.14 | > 1 | 0.024 | 0.05 | 0.17 |  |
| Cc1cccc(S(=O)(=O)Nc2cccc(-c3cc(Nc4cc(N5CCN(C)CC5)nc(C)n4)[nH]n3)c2)c1 | > 1 | > 1 | 0.078 | 0.12 | > 1 |  |
| O=C(Nc1cc(-c2cccc(NS(=O)(=O)c3ccccc3)c2)n[nH]1)c1cccc(C(F)(F)F)c1 |  |  |  | > 1 |  |  |
| CC(C)S(=O)(=O)Nc1cccc(-c2cc(NC(=O)c3ccc(N4CCN(C)CC4)cc3)[nH]n2)c1 | > 1 | > 1 | 0.044 | 0.16 | > 1 |  |
| O=C(Nc1cc(-c2cccc(NS(=O)(=O)c3ccccc3)c2)n[nH]1)c1ccc(OCCN2CCCC2)cc1 | 0.2 | 0.27 | 0.025 | 0.007 | 1.17 | clearance [5]: 22.3 mL/min/kg; AUC(0-inf) [6]: 3940 ng·h/mL; half-life [7]: 9.9 h; Vd [8]: 10.7 L/kg; Activity (Mus musculus [9]): Toxic; Activity (Mus musculus [10]): Toxic |
| CCCCS(=O)(=O)Nc1cccc(-c2cc(Nc3cc(N4CCN(C)CC4)nc(C)n3)[nH]n2)c1 | > 1 | > 1 | 0.16 | 0.11 | > 1 |  |
| CN1CCN(c2ccc(C(=O)Nc3cc(-c4cccc(NC(=O)Nc5ccccc5)c4)n[nH]3)cc2)CC1 |  |  | 0.15 | 0.02 |  |  |
| CN1CCN(c2ccc(C(=O)Nc3cc(-c4cccc(N)c4)n[nH]3)cc2)CC1 |  |  | 0.077 | 0.014 |  |  |
| O=C(O)c1ccc(C(=O)Nc2cc(-c3cccc(NS(=O)(=O)c4ccccc4)c3)n[nH]2)cc1 |  |  |  |  |  | inhibition [4]: 61% |
| COc1ccc(S(=O)(=O)Nc2cccc(-c3cc(NC(=O)c4ccc(N5CCN(C)CC5)cc4)[nH]n3)c2)cc1 | 0.16 | 0.42 | 0.05 | 0.09 | > 1 |  |
| CN1CCN(c2ccc(C(=O)Nc3cc(-c4cccc(NC(=O)c5ccccc5)c4)n[nH]3)cc2)CC1 |  |  | 0.21 | 0.27 |  |  |
| O=C(O)c1cccc(C(=O)Nc2cc(-c3cccc(NS(=O)(=O)c4ccccc4)c3)n[nH]2)c1 |  |  |  |  |  | inhibition [4]: 56% |
| O=C(Nc1cc(-c2cccc(NS(=O)(=O)c3ccccc3)c2)n[nH]1)c1cccc(N2CCOCC2)c1 | > 1 | > 1 | 0.26 | > 1 | > 1 |  |
| CNC(=O)c1cc(Oc2ccc(NC(=O)Nc3ccc(Cl)c(C(F)(F)F)c3)cc2)ccn1 [SORAFENIB] |  |  |  |  |  | GI50 (MV4-11): 0.03 µM; GI50 [11]: 9.4 µM; GI50 (MOLT-4): 9 µM; GI50 (K562): 6.2 µM |
| CN1CCN(c2ccc(C(=O)Nc3cc(-c4ccc(NS(=O)(=O)c5ccccc5)cc4)n[nH]3)cc2)CC1 |  |  | 0.05 | 0.59 |  |  |
| CN1CCN(c2ccc(C(=O)Nc3cc(-c4cccc(NS(=O)(=O)c5ccc(Cl)cc5)c4)n[nH]3)cc2)CC1 | > 1 | 0.57 | 0.074 | 0.12 | 4.99 |  |
| O=C(Nc1cc(-c2cccc(NS(=O)(=O)c3ccccc3)c2)n[nH]1)c1ccc(N2CCOCC2)cc1 | 0.45 | > 1 | 0.1 | 0.029 | 0.39 |  |
